# Experimental data: ChEMBL document CHEMBL2146445, “Discovery of BIIB042, a Potent, Selective, and Orally Bioavailable γ-Secretase Modulator” (ACS Med Chem Lett, 2011)
# What was measured:
# [1] = Tmax in rat at 10 mg/kg, po; type: ADME, organism-based; parameters: dose 10 mg/kg, route oral; conditions: in vivo
# Outline: (§1)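 Single dose to rats, dogs and cynomolgus monkeys. IV at 1 mg/kg in EtOH:PEG400:water (10:40:50), 1 mL/kg. Oral at 10 mg/kg as crystalline HCl salt suspension in 0.5% CMC, 0.2% Tween80, 5 mL/kg. Plasma sampled over 0–24 h. Values are mean ± SD, n = 3.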
# [2] = Oral bioavailability in cynomolgus monkey at 10 mg/kg; type: ADME, organism-based, Macaca fascicularis; conditions: in vivo; outline: as §1
# [3] = Half life in rat at 1 mg/kg, iv; type: ADME, organism-based; parameters: dose 1 mg/kg, route intravenous; conditions: in vivo
# Outline: (§2)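 Single-dose PK in rats, dogs and cynomolgus monkeys. The compound was given iv at 1 mg/kg in EtOH:PEG400:water (10:40:50) at 1 mL/kg. […] Values are mean ± SD, n = 3.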
# [4] = Half life in cynomolgus monkey at 10 mg/kg, po; type: ADME, organism-based, Macaca fascicularis; parameters: dose 10 mg/kg, route oral; conditions: in vivo
# Outline: (§3)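 Single oral dose of 10 mg/kg given to rats, dogs or cynomolgus monkeys. The crystalline HCl salt was suspended in 0.5% CMC with 0.2% Tween80 and dosed at 5 mL/kg. […] Parameters are reported as mean ± SD, n = 3.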
# [5] = AUC (0 to 24 hrs) in rat at 1 mg/kg, iv; type: ADME, organism-based; parameters: time < 24 hr, dose 1 mg/kg, route intravenous; conditions: plasma; outline: as §2
# [6] = Cmax in rat at 10 mg/kg, po; type: ADME, organism-based; parameters: dose 10 mg/kg, route oral; conditions: in vivo; outline: as §3
# [7] = Oral bioavailability in rat at 10 mg/kg; type: ADME, organism-based; conditions: in vivo; outline: as §1
# [8] = Plasma clearance in cynomolgus monkey at 1 mg/kg, iv; type: ADME, organism-based, Macaca fascicularis; parameters: dose 1 mg/kg, route intravenous; outline: as §1
# [9] = AUC (0 to 24 hrs) in rat at 10 mg/kg, po; type: ADME, organism-based; parameters: time < 24 hr, dose 10 mg/kg, route oral; conditions: plasma
# [10] = Cmax in dog at 10 mg/kg, po; type: ADME, organism-based, Canis lupus familiaris; parameters: dose 10 mg/kg, route oral; conditions: in vivo; outline: as §3
# [11] = Tmax in dog at 10 mg/kg, po; type: ADME, organism-based, Canis lupus familiaris; parameters: dose 10 mg/kg, route oral; conditions: in vivo; outline: as §1
# [12] = Half life in rat at 10 mg/kg, po; type: ADME, organism-based; parameters: dose 10 mg/kg, route oral; conditions: in vivo; outline: as §3
# [13] = Half life in cynomolgus monkey at 1 mg/kg, iv; type: ADME, organism-based, Macaca fascicularis; parameters: dose 1 mg/kg, route intravenous; conditions: in vivo; outline: as §2
# [14] = Cmax in cynomolgus monkey at 10 mg/kg, po; type: ADME, organism-based, Macaca fascicularis; parameters: dose 10 mg/kg, route oral; conditions: in vivo; outline: as §3
# [15] = AUC (0 to 24 hrs) in cynomolgus monkey at 10 mg/kg, po; type: ADME, organism-based, Macaca fascicularis; parameters: time < 24 hr, dose 10 mg/kg, route oral; conditions: plasma
# [16] = Tmax in cynomolgus monkey at 10 mg/kg, po; type: ADME, organism-based, Macaca fascicularis; parameters: dose 10 mg/kg, route oral; conditions: in vivo; outline: as §1
# [17] = Volume of distribution at steady state in dog at 1 mg/kg, iv; type: ADME, organism-based, Canis lupus familiaris; parameters: dose 1 mg/kg, route intravenous; conditions: in vivo, read-out: Vdss; outline: as §1
# [18] = Oral bioavailability in dog at 10 mg/kg; type: ADME, organism-based, Canis lupus familiaris; conditions: in vivo; outline: as §1
# [19] = Volume of distribution at steady state in rat at 1 mg/kg, iv; type: ADME, organism-based; parameters: dose 1 mg/kg, route intravenous; conditions: in vivo, read-out: Vdss; outline: as §1
# [20] = Volume of distribution at steady state in cynomolgus monkey at 1 mg/kg, iv; type: ADME, organism-based, Macaca fascicularis; parameters: dose 1 mg/kg, route intravenous; conditions: in vivo, read-out: Vdss; outline: as §1
# [21] = Plasma clearance in dog at 1 mg/kg, iv; type: ADME, organism-based, Canis lupus familiaris; parameters: dose 1 mg/kg, route intravenous; outline: as §1
# [22] = Half life in dog at 1 mg/kg, iv; type: ADME, organism-based, Canis lupus familiaris; parameters: dose 1 mg/kg, route intravenous; conditions: in vivo; outline: as §2
# [23] = Thermodynamic solubility of the compound; type: physicochemical; conditions: read-out: Therm_solubility
# Outline: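 Thermodynamic solubility measured on the crystalline HCl salt.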
# [24] = AUC (0 to 24 hrs) in cynomolgus monkey at 1 mg/kg, iv; type: ADME, organism-based, Macaca fascicularis; parameters: time < 24 hr, dose 1 mg/kg, route intravenous; conditions: plasma; outline: as §2
# [25] = Half life in dog at 10 mg/kg, po; type: ADME, organism-based, Canis lupus familiaris; parameters: dose 10 mg/kg, route oral; conditions: in vivo; outline: as §3
# [26] = Plasma clearance in rat at 1 mg/kg, iv; type: ADME, organism-based; parameters: dose 1 mg/kg, route intravenous; outline: as §1
# [27] = AUC (0 to 24 hrs) in dog at 10 mg/kg, po; type: ADME, organism-based, Canis lupus familiaris; parameters: time < 24 hr, dose 10 mg/kg, route oral; conditions: plasma
# [28] = AUC (0 to 24 hrs) in dog at 1 mg/kg, iv; type: ADME, organism-based, Canis lupus familiaris; parameters: time < 24 hr, dose 1 mg/kg, route intravenous; conditions: plasma; outline: as §2
smiles,measurement,setting,value
CC1CCN([C@H](c2ccc(F)cc2)c2ccc([C@@H](C)C(=O)O)cc2-c2ccc(C(F)(F)F)cc2)CC1.Cl,Tmax,[1],1.7 h
same,bioavailability,[2],106%
same,half-life,[3],7.2 h
same,half-life,[4],25 h
same,AUC(0-t) at 24 h,[5],10400 ng·h/mL
same,Cmax,[6],6000 ng/mL
same,bioavailability,[7],47%
same,clearance,[8],3.7 mL/min/kg
same,AUC(0-t) at 24 h,[9],49700 ng·h/mL
same,Cmax,[10],1400 ng/mL
same,Tmax,[11],1.3 h
same,half-life,[12],6.6 h
same,half-life,[13],11.2 h
same,Cmax,[14],5900 ng/mL
same,AUC(0-t) at 24 h,[15],48000 ng·h/mL
same,Tmax,[16],2 h
same,Vd,[17],0.9 L/kg
same,bioavailability,[18],44%
same,Vd,[19],0.8 L/kg
same,Vd,[20],1.7 L/kg
same,clearance,[21],14 mL/min/kg
same,half-life,[22],1.3 h
same,solubility thermodynamic,[23],20 µg/mL
same,AUC(0-t) at 24 h,[24],4700 ng·h/mL
same,half-life,[25],2.3 h
same,clearance,[26],1.5 mL/min/kg
same,AUC(0-t) at 24 h,[27],5200 ng·h/mL
same,AUC(0-t) at 24 h,[28],1200 ng·h/mL
